Source: PubChem BioAssay (several laboratories)
NR1D1 modulator = Rev-erb alpha (human) modulation. hit rate 0.79% among 370,000. P20393. Rev-erbα–FITC-DNA binding, fluorescence polarization, 90 min. AID 1259318. activity, % at 10 µM;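 active = activity above about 14%, limit read from the data; passing the limit was not always enough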;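 also: 0% = DMSO wells with 35 nM protein and 100% = DMSO wells with 750 nM protein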
NR2E3 ag-1 = agonists of human NR2E3 nuclear receptor. Q9Y5X4. CHO-S Gal4-NCOR/VP16-NR2E3 two-hybrid, luciferase. inhibition of corepressor binding, % at 3.98 µM. hit rate 0.35% among 360,000. AID 602229;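 active = inhibition above the mean of all tested compounds plus 3 SD, cut at about 70% in these data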;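 also: 0% = DMSO with NR2E3 transfected cells and 100% = cells lacking NR2E3 construct; higher means lower luciferase signal from less NR2E3 corepressor binding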
PG9 Ab binder = small molecules binding HIV-1 gp120 antibody PG9. TR-FRET gp120-PG9 antibody binding. inhibition, % at 6.7 µM. hit rate 0.43% among 360,000. AID 624416; in the data active = inhibition above about 8.5%
NR2E3 ag-2 = activates human photoreceptor nuclear receptor NR2E3. GST-NR2E3/biotin-RetCOR TR-FRET, 1536-well. inhibition of corepressor binding, % at 4.78 µM. AID 2300. hit rate 0.12% among 320,000;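 active = percent inhibition above the cutoff of mean plus 3 SD of all tested compounds, set per screening campaign, cut at about 20% in these data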;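 also: 0% = DMSO wells and 100% = biotin wells as full block of FRET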
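Material: NR2E3–RetCOR corepressor complex / Amount: 1.35 nM GST-NR2E3 / Medium: Tris pH 7.5 / Compound: single nominal compound dose of 4.8 µM / Incubation: 5 h at 4 °C / Technique: TR-FRET, Eu(K)-anti-GST donor, streptavidin-D2 acceptor, ex 340, em 617/671 nm / Read-out basis: percent loss of FRET ratio relative to control wells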
Neddyl block = blocks human cullin neddylation; TR-FRET cullin neddylation, biochemical; calls only at 25 µM; AID 651699; hit rate 0.58% among 360,000; in the data active = inhibition above about 36%
PG9 binder conf = confirmation of small molecules binding HIV-1 gp120 antibody PG9; inhibition, % at 6.7 µM; TR-FRET PG9 antibody binding, biochemical; shares compounds with PG9 Ab binder; hit rate 90% among 1,500; in the data active = inhibition above about 9%
PGV04 Ab binding = PGV04 control antibody binding, counter-screen; inhibition, % at 6.7 µM; shares compounds with PG9 Ab binder; TR-FRET PGV04 antibody-gp120 binding, biochemical; hit rate 95% among 1,500; in the data active = inhibition above about 9.5%
PG9 binder DR = small molecules binding HIV-1 gp120 antibody PG9; shares compounds with PG9 Ab binder; TR-FRET PG9 antibody-gp120 binding inhibition; IC50, µM; 95 tested, under 10 active; AID 651848; in the data active = IC50 below about 10 µM
PGV04 DR counter = PGV04 binding, dose response counter-screen; shares compounds with PG9 Ab binder; TR-FRET binding to control antibody PGV04; IC50, µM; hit rate 20% among 95
PG126 DR counter = counter-screen for PG9 binders: binding to control antibody PG126; shares compounds with PG9 Ab binder; TR-FRET binding to antibody PG126, counterscreen; IC50, µM; hit rate 20% among 95
Neddyl conf = cullin neddylation inhibition, confirmation; shares compounds with Neddyl block; TR-FRET cullin neddylation biochemical assay; calls only at 25 µM; hit rate 13% among 1,800; in the data active = inhibition above about 40%;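 also: neddylation substrate is the cullin 1 ring ligase complex with SKP2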
* = called active by the depositor; i = inactive; x = no result given; + = active, no number. Rows were chosen to be rich in hits. Some 2% of all compounds tested hit in one or more screens of this group. Rule as the data show it, unless noted: active = IC50 below about 9 µM; inactive = the rest.

SMILES	NR1D1 modulator	NR2E3 ag-1	PG9 Ab binder	NR2E3 ag-2	Neddyl block	PG9 binder conf	PGV04 Ab binding	others
Cc1sc2ncnc(N3CCC(C(=O)Nc4ccccc4C(C)(C)C)CC3)c2c1C	3	-15	13*	2	i	17*	21*
CCC(C)NC(=O)c1cn(CCOC)c(=O)c2c1c1ccccc1n2C (centres undefined)	2	-13	-1	-1	i	x	x
COc1ccc(Cl)cc1N(CC(=O)NCc1ccccn1)S(=O)(=O)c1ccc(C)cc1	2	17	2	x	i	x	x
OC(COc1cccc2ccccc12)CN1CCN(c2ccc(Cl)cc2)CC1 (centres undefined)	10	23	18*	-1	i	27*	31*
O=C(Nc1cccc(-c2nc3ncccc3o2)c1)c1cc2ccccc2o1	-3	-59	-1	-4	i	x	x
CCc1cccc(CC)c1NC(=O)C1SC(=Nc2ccccc2C)C(c2nc3ccccc3s2)=C1N (centres undefined)	-1	-68	9.2*	4	i	9.5*	13*
COC(=O)c1cc(Br)c(=O)n(-c2cc(C)on2)c1	6	11	9.8*	8	i	21*	26*
O=C(c1ccc(F)c(F)c1)N1CCC(Oc2cccnc2)CC1	-1	x	x	x	x	x	x
CCCn1c(SCC(=O)NCc2ccc3c(c2)OCO3)n[nH]c1=O	-4	-6	0	2	i	x	x
CCn1c(/C=C/c2cc[n+](C)cc2)nc2ccccc21	5	-35	13*	4	i	14*	16*
COc1ccc(C(=O)NCCN2C(=O)C3C4C=CC(C4)C3C2=O)cc1OC (centres undefined)	-6	x	x	x	x	x	x
CC(COc1cccc(C(F)(F)F)c1)CN1CCC(C(O)(c2ccccc2)c2ccccc2)CC1 (centres undefined)	1	x	x	x	x	x	x
C[C@]12C=CC(=O)C=C1CCC1C2[C@@H](O)C[C@@]2(C)C1CC[C@]2(O)C(=O)COP(=O)(O)O (some centres undefined)	4	x	x	x	x	x	x
COc1cccc(N2C(=NC(=O)c3ccccc3)SC3CS(=O)(=O)CC32)c1 (centres undefined)	9	-27	11*	3	i	10*	14*
COc1ccc(CN(CCN2CCOCC2)C(=O)c2cc(F)ccc2F)cc1OC	0	x	x	x	x	x	x
COC(=O)c1ccccc1NC(=O)COc1ccc2c(c1)OCO2	11	-23	9.2*	5	i	6	7
CCOC(=O)CC[C@@]1(C(=O)OCC)C[C@@H](CC(=O)N2CCCC2)C(=O)N2CCCC=C21	0	x	x	x	x	x	x
CC1=C(C(=O)N(C)C)CC(CC(=O)NCC2CCCCC2)C(=O)N1Cc1ccccc1 (centres undefined)	2	-25	-1	x	i	x	x
C[C@H](O)[C@@H]1C(=O)N2CCc3c([nH]c4c(-c5ccccc5)cccc34)[C@@H]2C[C@@H]1N(C)C(=O)c1ccccc1F	1	x	0	x	x	x	x
CCCCNC(=O)OCCCN1CCC2(CCC(c3ccccc3)CC2)C1 (centres undefined)	6	x	x	x	x	x	x
Cc1nc(Nc2ccncc2)c2oc3ccccc3c2n1	-3	1	-2	-3	i	x	x
COc1ccc(CCn2c(SCC(=O)Nc3cc(C)on3)nc3ccsc3c2=O)cc1OC	12	4	36*	1	i	46*	56*
O=C(NCc1ccccn1)C1CCN(S(=O)(=O)N2CCCCC2)CC1	-4	-10	8.6*	1	i	8	11*
Cc1cc(SCCC(=O)O)nc2c(C)cccc12	-1	-2	11*	14	i	14*	18*
CC(OC(=O)Cc1ccccc1[N+](=O)[O-])C(=O)NC(=O)NC1CCCCC1 (centres undefined)	2	36	0	0	i	x	x
SMILES	NR1D1 modulator	NR2E3 ag-1	PG9 Ab binder	NR2E3 ag-2	Neddyl block	PG9 binder conf	PGV04 Ab binding	others
Cc1cn(-c2cc(NC(=O)c3ccc(C)c(Nc4nccc(-c5cccnc5)n4)c3)cc(C(F)(F)F)c2)cn1	-10	x	x	x	x	x	x
O=C1C(=O)N(CCCN2CCOCC2)C(c2ccc(Cl)cc2)/C1=C(\O)c1ccc2c(c1)OCCO2 (centres undefined)	0	0	10*	2	i	23*	27*
Cn1ccc2c(N3c4ccccc4CCc4ccccc43)cc3c(c21)C1CCC3O1 (centres undefined)	-8	-18	19*	x	i	5	7
Cc1cc(SCC(=O)NC2(C#N)CCCCC2)nc2c(C)cccc12	-2	-10	23*	1	i	31*	37*
O=C(O)c1ccc2c(=O)n3c(nc2c1)/C(=C/c1ccc(Cl)c(Cl)c1)CC3	-7	-23	-1	0	x	x	x
Nc1ccccc1Nc1cc(-c2ccccc2)nn1-c1cccc(Cl)c1	4	1	-4	-6	i	x	x
COc1ccc2cc(CN(CC3COCCO3)S(=O)(=O)c3ccc(Cl)cc3)c(=O)[nH]c2c1 (centres undefined)	2	-45	24*	-1	i	26*	31*
Cc1cc(C(=O)N2CCCC(N3CCN(c4ccccc4C)CC3)C2)no1 (centres undefined)	4	16	3	x	i	x	x
Cc1cccc2cc(CN(Cc3ccco3)C(=O)c3ccncc3)c(=O)[nH]c12	-1	-4	9.3*	-2	i	8	10*
CC(C)c1nc2sc3c(=O)[nH]cnc3c2c2c1CCC2	6	7	9.6*	5	i	20*	26*
O=C(COc1ccccc1)Nc1ccc(-c2nnc(-c3ccco3)o2)cc1	6	-40	70*	-2	+	55*	72*	Neddyl conf=i
COc1ccc(/C(O)=C2/C(=O)C(=O)N(c3ccccn3)C2c2ccc(OC)cc2)cc1 (centres undefined)	1	-28	4	x	i	x	x
CCOC(=O)N1CCN(C(=O)CCCCCn2c(=S)[nH]c3cc4c(cc3c2=O)OCO4)CC1	1	-28	8.7*	4	i	3	16*
